Compounds with a hit are over-represented: about 1.6% of the library has one in this group of screens.
HSV replic up – increases HSV replication in cells | 0.005% of 220,000 active | HSV replication augmentation in cells, fold increase | AID 1956 | maximum fold increase; in the data active means maximum fold increase above about 1.5; tested in PC3 cells
ABCB1 inh – blocks JC-1 efflux by human ABCB1 transporter; AID 1326; CCRF-Adr cells, flow cytometry; 0.067% of 190,000 active; P08183; inhibition, % at 6.6 µM; in the data active means inhibition above about 40%;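 further: higher value means more JC-1 retained so stronger ABCB1 efflux block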
ABCG2 inh – human ABCG2 inhibition, ABCB1 as counter-screen | AID 1325 | Q9UNQ0 | 0.1% of 190,000 active | IgMXP3 cells, JC-1 efflux, flow cytometry | inhibition, % at 6.6 µM;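 active means inhibition above 80%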
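Test system: IgMXP3 (ABCG2) plus far-red-tagged CCRF-Adr (ABCB1) cells / Amount: 3 million cells/mL in well / Reagent: JC-1 transporter substrate / Timing: 10 min compound exposure, 25 °C / Signal: flow cytometry, 530 nm JC-1 signal / Read-out: percent efflux inhibition, scaled nicardipine 100% to DMSO 0% / Benchmarks: nicardipine as high control, DMSO as low control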
PKD1 inh – blocks activity of human protein kinase D1; inhibition, % (concentration not given with the values); Q15139; PKD1 kinase fluorescence polarization assay; 0.056% of 200,000 active; in the data active means inhibition above about 50%
p47phox inh – inhibitors of human p47phox binding | P14598 | p47phox/p22phox peptide binding, fluorescence polarization, 2 h | inhibition, % at 24.7 µM | 0.53% of 220,000 active | AID 1274;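 active means inhibition above about 30%, limit read from the data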
Target sequence (P14598 whole entry, looked up): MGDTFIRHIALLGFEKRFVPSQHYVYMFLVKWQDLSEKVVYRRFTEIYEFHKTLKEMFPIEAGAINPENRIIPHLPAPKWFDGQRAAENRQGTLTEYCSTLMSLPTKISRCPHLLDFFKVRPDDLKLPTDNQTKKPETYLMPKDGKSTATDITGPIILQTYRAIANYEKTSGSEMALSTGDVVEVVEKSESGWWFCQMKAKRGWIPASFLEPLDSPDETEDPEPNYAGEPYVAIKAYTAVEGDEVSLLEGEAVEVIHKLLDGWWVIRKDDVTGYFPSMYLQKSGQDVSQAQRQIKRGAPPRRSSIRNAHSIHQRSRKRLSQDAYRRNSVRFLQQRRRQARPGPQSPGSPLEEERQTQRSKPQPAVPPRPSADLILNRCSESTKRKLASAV
PHOSPHO1 inh – inhibitors of human PHOSPHO1 phosphatase. Q8TCT1. recombinant PHOSPHO1, absorbance phosphatase assay. inhibition, % at 13.3 µM. 1.1% of 290,000 active; in the data active means inhibition above about 60%
Target sequence (Q8TCT1 whole entry, looked up): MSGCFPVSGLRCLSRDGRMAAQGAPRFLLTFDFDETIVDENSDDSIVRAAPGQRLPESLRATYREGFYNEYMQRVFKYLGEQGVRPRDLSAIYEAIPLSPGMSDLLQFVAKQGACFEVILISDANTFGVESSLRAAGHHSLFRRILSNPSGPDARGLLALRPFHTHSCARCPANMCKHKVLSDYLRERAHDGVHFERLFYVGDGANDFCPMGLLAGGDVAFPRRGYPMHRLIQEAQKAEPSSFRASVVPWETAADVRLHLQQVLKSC
Hits are given with their value; - = inactive; . = not tested or not shown.

SMILES | HSV replic up | ABCB1 inh | ABCG2 inh | PKD1 inh | p47phox inh | PHOSPHO1 inh
Cc1cc(C)c2c(=O)n(CC(=O)Nc3ccc(Cl)cc3)sc2n1 | - | . | . | . | - | -
CCCn1c(SCC(=O)c2cc(C)c(C)cc2C)n[nH]c1=O | - | - | - | - | - | 97
CCOC(=O)c1c(-c2ccccc2)csc1NC(=O)C1CCCO1 (stereo not drawn) | - | - | - | - | - | 72
CSc1ccccc1OCc1cc(C(=O)N2CCC(Oc3cccnc3)CC2)no1 | . | . | . | . | . | -
Cc1cc(C(=O)CSc2nnc(N)s2)c(C)n1Cc1cccs1 | - | - | - | - | - | -
Cc1ccc(N2CCN(C(=S)c3ccc(N(C)C)cc3)CC2)cc1 | - | - | - | - | - | 65.8
CCCCc1nc2cc(C(=O)N3CCN(c4nc(C)cnc4C)CC3)ccc2o1 | . | . | . | . | . | -
Nc1nc2c(s1)CCc1c-2cnn1-c1ccccc1 | - | - | - | - | - | 106
CCOC(=O)c1c(-c2ccc(-c3ccccc3)cc2)csc1NC(=O)C1C2CCC(O2)C1C(=O)O (stereo not drawn) | - | - | - | - | - | -
Cc1nc2sc(C(=O)c3ccccc3)c(N)c2c(C)c1C | - | - | - | - | - | -
CCOC(=O)c1[nH]c2ccc(OC)cc2c1NC(=O)CCN1CCC(C)CC1 | - | - | - | - | - | 71
CCOC(=O)c1c(-c2ccccc2)oc2ccc(OCC(O)CNCCN(C)C)cc12 (stereo not drawn) | . | . | . | . | . | -
Cc1csc(NC(=O)CSc2nc3ccccc3c3c2CCCC3)n1 | - | - | - | - | - | -
CCOC(=O)C1CCN(c2ccc(C(N)=O)cc2[N+](=O)[O-])CC1 | - | - | - | - | - | -
O=C(CCNC(=O)C1CCN(S(=O)(=O)c2ccc(F)cc2)CC1)NCc1cccnc1 | . | . | . | . | . | -
CC(=O)NN1C(=O)/C(=C/c2ccc(Br)o2)SC1=S | - | - | - | - | - | 87
CN(C(=O)CSC(=O)c1ccccc1)c1ccccc1 | . | . | . | . | . | -
Cn1c(SCC(=O)Nc2ccc3nc(SCC(=O)NC4CC4)sc3c2)nnc1-c1ccccc1 | - | - | - | - | - | -
C1CC(CN2CCOCC2)CN(c2nc3nonc3nc2N2CCSCC2)C1 (stereo not drawn) | - | - | - | - | - | -
Cc1csc(NC(=O)CSc2ncnc3ccccc23)n1 | . | . | . | . | . | 63
COc1ccc(/C(C)=N/NC(=O)Cc2ccc(Cl)cc2)cc1 | . | . | . | . | . | -
O=C1OCC(CO)(CO)N=C1NNc1ccccc1Cl | - | - | - | - | - | 82
CSc1ncc(C(=O)O)n1-c1ccc(F)cc1 | - | - | - | - | - | -
CCc1nn(C(C)C(=O)N(C)Cc2ccccc2)c(=O)c2cc3occc3n12 (stereo not drawn) | . | . | . | . | . | -
CCC1CCCCN1C(=O)CCC(=O)Nc1nnc(C(F)(F)F)s1 (stereo not drawn) | . | . | . | . | . | -
SMILES | HSV replic up | ABCB1 inh | ABCG2 inh | PKD1 inh | p47phox inh | PHOSPHO1 inh
O=C(NCc1ccccn1)c1ccc(OC2CCN(Cc3ccc(Cl)s3)CC2)cc1 | . | . | . | . | . | -
Cc1[nH]c2ccccc2c1NC(=O)CN1CCN(Cc2ccc3c(c2)OCO3)CC1 | - | - | - | - | - | 97
CN(C)c1ccc(C(=S)N2CCN(c3ccccc3)CC2)cc1 | - | - | - | - | - | -
COC(=O)c1sccc1NC(=O)Nc1cccc(Cl)c1Cl | - | - | - | - | - | -
O=C(Nc1ccc(S(=O)(=O)N2CCCC2)cc1)c1cccs1 | - | - | - | - | - | 60.1
O=C(NNC(=S)NC(=O)c1ccccc1[N+](=O)[O-])c1ccccc1O | - | - | - | - | - | -
COc1ccc2c(Cl)c(C(=O)N/N=C/c3ccc4c(c3)OCO4)sc2c1 | - | - | - | - | - | -
CC(=O)c1ccc(S(=O)(=O)NC2CCCCCCC2)cc1 | . | . | . | . | . | -
CCOc1ccc2nc(NC(=O)c3cccc(-c4cc5ccccc5oc4=O)c3)sc2c1 | - | - | - | - | 57 | -
Cc1ccc(S(=O)(=O)N(C)S(=O)(=O)c2ccc(C#N)cc2)cc1 | . | . | . | . | . | -
Cc1cccc(Oc2coc3cc(OC(=O)c4cncc(Br)c4)ccc3c2=O)c1 | - | - | - | - | 86.9 | -
O=C(CN1C(=O)C2C3CC(C(Br)C3Br)C2C1=O)N1CCN(Cc2ccccc2)CC1 (stereo not drawn) | - | . | . | . | - | -
COc1ccc(C(=O)NCCn2cc(SCC(=O)NCc3ccco3)c3ccccc32)cc1 | - | - | - | - | - | 61.5
O=C(Nc1ccc(Nc2ccncc2)cc1)c1ccc(Nc2ccnc3ccc([N+](=O)[O-])cc23)cc1 | - | . | . | . | 46 | -
CCOC(=O)c1ccc(N2C(=O)CC(Sc3nnc(C)s3)C2=O)cc1 (stereo not drawn) | - | - | - | - | - | 100.2
Cc1cc(C)c2c(=O)n(CC(=O)NCCCN3CCOCC3)sc2n1 | - | - | - | - | - | -
Cc1ccc(C)c(OCCn2c(=O)c3c(ncn3C3CCCC3)n(Cc3ccccc3)c2=O)c1 | - | - | 84 | - | - | -
COc1ccc(-c2nnc(SC3CCOC3=O)n2C2CCCCC2)cc1OC (stereo not drawn) | - | - | - | - | - | 75
Cc1ccc([N+](=O)[O-])cc1-c1ccc(/C=C(\C#N)c2[nH]nc(N)c2C#N)o1 | - | - | - | - | 37.6 | -
COCc1cc(C)nc(N2CCN(Cc3ccccc3)CC2)c1C#N | - | - | - | - | - | 78
Cc1ccc(NC(=O)c2cccc3c2C(=O)N(C2CCCCC2)C3)c(Cl)c1 | . | . | . | . | . | -
CCOC(=O)c1c(N)sc2c1CCS(=O)(=O)C2 | - | - | - | - | - | 78.9
CCn1nc(C)cc1-c1n[nH]c(=S)n1N | - | - | - | - | - | 102
Cc1c(NC(=O)Nc2cccc(F)c2)c(=O)n(-c2ccccc2)n1C | . | . | . | . | . | 61.0
COc1ccc(NC(=S)NNC(=O)c2ccccc2OC(F)F)cc1 | - | - | - | - | - | 73
SMILES | HSV replic up | ABCB1 inh | ABCG2 inh | PKD1 inh | p47phox inh | PHOSPHO1 inh
CCc1ccc(N(CC)C(=O)c2cn(C)c(=O)c3ccccc23)cc1 | . | . | . | . | . | -
COc1ccc(CCNC(=O)C/C(C)=N/NC(=O)c2ccc(N)cc2)cc1OC | - | - | - | - | 81.3 | -
C/C=C(\C)C(=O)NCCN1C2=NC[C@@H](Cc3ccccc3)N2C[C@@H]1Cc1ccc(OC)cc1 | - | . | . | . | . | .
CCOC(=O)C1CCN(C(=O)c2ccc3c(c2)NC(=O)/C(=C\c2ccc(C)cc2)S3)CC1 | . | . | . | . | . | 70
Cc1cc2c(cc1S(=O)(=O)N1CCOCC1)NC(=O)CO2 | . | . | . | . | . | -
FC(F)(F)c1ccc(Nc2nnnc3ccccc23)cc1 | - | - | - | - | - | 61
Cc1ccccc1-n1sc2cc(F)ccc2c1=O | - | - | - | - | 102 | -
CCCn1c(=O)c(C(=O)Nc2ccccc2C(=O)OC)c(O)c2ccccc21 | - | - | - | - | 45 | -
C(#Cc1ccccc1)C[N+]1(CC#Cc2ccccc2)CCCC1 | - | - | - | - | - | -
CCCN(CCC)CCCNS(=O)(=O)c1ccc2c(c1)oc(=O)n2C | - | - | - | - | - | 62
CCOC(=O)c1ccc(NC(=O)Nc2ccon2)cc1 | - | . | . | . | - | -
CCn1cnc2sc(C(=O)N3CCN(Cc4ccc5c(c4)OCO5)CC3)c(C)c2c1=O | . | - | - | - | 85 | -
